The values that follow come from ChEMBL document CHEMBL1153268 (Bioorg Med Chem Lett, 2009).

The source made the active and inactive calls. The calls are words filed in the database; no cut-off is given here.

The target of assay [1] is T1, Neurotensin receptor type 1 (Homo sapiens, UniProt P30989). The assay can be described thus: Agonist activity at NTR1 expressed in CHOK1 cells assessed as stimulation of calcium mobilization at 10 uM relative to neurotensin. The format is functional, cell-based. Conditions: CHO-K1. The gist of the method: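 CHO-K1 cells stably expressing NTR1, plated 20,000/well 24 h before assay, washed and loaded with calcium-4 dye in HBSS/20 mM HEPES/2 mM probenecid, 1 h, 37 °C, 5% CO2. Compound added at 10 μM final (1% DMSO), triplicate.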
T1 sequence (P30989 whole entry): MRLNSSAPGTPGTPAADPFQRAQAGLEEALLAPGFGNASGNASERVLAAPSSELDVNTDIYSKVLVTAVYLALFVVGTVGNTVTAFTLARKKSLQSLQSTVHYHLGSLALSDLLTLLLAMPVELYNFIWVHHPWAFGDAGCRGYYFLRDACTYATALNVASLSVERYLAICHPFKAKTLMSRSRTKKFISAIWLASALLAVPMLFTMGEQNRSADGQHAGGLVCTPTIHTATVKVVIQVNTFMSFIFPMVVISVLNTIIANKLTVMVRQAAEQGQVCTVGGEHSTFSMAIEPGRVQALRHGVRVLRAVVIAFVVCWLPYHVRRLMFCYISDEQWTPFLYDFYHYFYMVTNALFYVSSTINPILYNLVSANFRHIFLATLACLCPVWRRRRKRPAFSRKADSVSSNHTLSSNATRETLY
A general note: Calcium flux is commonly read through the fluorescence of an indicator in the cells.

Assay [2] concerns the target T1, Neurotensin receptor type 1. The assay can be described thus: Agonist activity at NTR1 expressed in CHOK1 cells by calcium mobilization assay. The format is functional, cell-based, CHO-K1.

For the molecule `COc1cccc(OC)c1-c1cc(C(=O)NCC(=O)O)nn1-c1ccnc2cc(Cl)ccc12`, the outcome in assay [1] was inactive.
Turning to `CC(C)C[C@H](NC(=O)c1cc(-c2ccccc2OC(F)(F)F)n(-c2ccnc3cc(Cl)ccc23)n1)C(=O)O`, the Activity in assay [1] was 84%. Besides, the EC50 in assay [2] worked out at 1210 nM.
For `CCCC[C@H](NC(=O)c1cc(-c2c(OC)cccc2OC)n(-c2ccnc3cc(Cl)ccc23)n1)C(=O)O`, the Activity in assay [1] amounted to 20%.
As to `COc1cccc(OC)c1-c1cc(C(=O)N[C@H](CC(C)C)C(=O)O)nn1-c1ccnc2cc(Cl)ccc12`, the Activity in assay [1] amounted to 57%. For the same molecule, the EC50 in assay [2] was 986 nM.
For `CC(C)C[C@H](NC(=O)Cn1ccc2cc(NS(=O)(=O)c3cccc4cccnc34)ccc21)C(=O)O`, the 50% effective concentration (EC50) in assay [2] amounted to 178 nM.
Turning to `COc1cccc(OC)c1-c1cc(C(=O)N[C@@H](Cc2ccccc2)C(=O)O)nn1-c1ccnc2cc(Cl)ccc12`, the outcome in assay [1] was inactive.
`COc1cccc(OC)c1-c1cc(C(=O)N[C@@H](CC(C)C)C(=O)O)nn1-c1ccnc2cc(Cl)ccc12`: in assay [2], the EC50 came to 67 nM.
In the case of `COc1cccc(OC)c1-c1cc(C(=O)N[C@@H](CC(C)C)C(=O)O)nn1-c1cccc2ccccc12`, the result in assay [1] was inactive.
The same measure, in the same setting: to `CC[C@H](NC(=O)c1cc(-c2c(OC)cccc2OC)n(-c2ccnc3cc(Cl)ccc23)n1)C(=O)O` belongs 11%.
Still for that read-out and setting: the entry for `COc1cccc(OC)c1-c1cc(C(=O)N[C@H](C(=O)O)C2CCCCC2)nn1-c1ccnc2cc(Cl)ccc12` is “inactive”; for `CC[C@H](C)[C@H](NC(=O)c1cc(-c2c(OC)cccc2OC)n(-c2ccnc3cc(Cl)ccc23)n1)C(=O)O` it is “inactive”.
In the case of `COc1cccc(OC)c1-c1cc(C(=O)N[C@H](C(=O)O)C(C)C)nn1-c1ccnc2cc(Cl)ccc12`, the Activity in assay [1] was 5%.
Take `COc1ccccc1-c1cc(C(=O)N[C@@H](CC(C)C)C(=O)O)nn1-c1ccnc2cc(Cl)ccc12`: in assay [1], the Activity is 86%. The EC50 in assay [2] stood at 220 nM.
Consider `CC(C)CC(NC(=O)OCC1c2ccccc2-c2ccccc21)C(=O)O` (stereo not given), for which the EC50 in assay [2] was determined as 216 nM.
With `CC(C)C[C@H](NC(=O)c1cc(-c2ccccc2)n(-c2ccnc3cc(Cl)ccc23)n1)C(=O)O`, the Activity in assay [1] is 62%. Further, the EC50 in assay [2] is 2040 nM.
On to `CCC[C@H](NC(=O)c1cc(-c2c(OC)cccc2OC)n(-c2ccnc3cc(Cl)ccc23)n1)C(=O)O`, for which the Activity in assay [1] was 18%.

By EC50 is commonly meant the midpoint of the concentration-response curve.
